Assay outcomes from PubChem.
A selection: hits, their analogues and other compounds. The true share with any hit is near 4.5%.
TAAR1 antagonist: antagonists of human TAAR1. CHO RD-HGA16 TAAR1, Fluo-8 calcium fluorescence, antagonist. AID 624466. hit rate 1.5% among 360,000. Q96RJ0. inhibition, % at 3 µM;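 active = inhibition above a per-plate cutoff, the mean inhibition of test compounds on that plate plus 3 SD, cut at about 49% in these data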;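 note: 0% = DMSO plus EC80 beta-PEA response and 100% = DMSO alone without agonist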
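Assay system: CHO-derived RD-HGA16 cells stably expressing human TAAR1 plus Gα16. Timing: 140 s kinetic read after compound, 140 s after agonist. Technique: kinetic Fluo-8 calcium fluorescence measurement. Measure: % inhibition of agonist calcium response.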
OX1R antag-1: OX1R (human) antagonism; O43613; OX1R-expressing cells, FRET antagonist read-out; inhibition, % at 6.6 µM; hit rate 1.8% among 330,000; AID 485270; in the data active = inhibition mostly above about 38%, no sharp cut-off; inactive = mostly below about 40%;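 note: 0% = agonist challenge alone and 100% = reference antagonist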
Target sequence (O43613 whole entry, looked up): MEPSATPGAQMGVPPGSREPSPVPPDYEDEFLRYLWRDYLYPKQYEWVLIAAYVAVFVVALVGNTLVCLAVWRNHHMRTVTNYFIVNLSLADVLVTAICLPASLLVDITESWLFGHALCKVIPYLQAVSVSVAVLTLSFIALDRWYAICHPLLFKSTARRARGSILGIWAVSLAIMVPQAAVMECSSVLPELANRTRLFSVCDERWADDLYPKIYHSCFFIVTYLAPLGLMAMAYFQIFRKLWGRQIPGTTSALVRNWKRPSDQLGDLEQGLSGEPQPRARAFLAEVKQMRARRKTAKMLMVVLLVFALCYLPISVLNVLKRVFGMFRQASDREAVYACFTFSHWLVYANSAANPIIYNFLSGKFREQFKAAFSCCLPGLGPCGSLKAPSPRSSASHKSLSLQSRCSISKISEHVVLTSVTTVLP
GPR7 antagonist: antagonists of human GPR7 (neuropeptides B/W receptor 1); P48145; GPR7-expressing cells, fluorescence antagonist assay; inhibition, % at 4.4 µM; hit rate 1.1% among 290,000; in the data active = inhibition above about 16%, passing the limit was not always enough;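 note: cells stimulated with the agonist NPW; 0% = agonist with vehicle and 100% = vehicle without agonist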
CHO parental Ca: counter-screen: ATP calcium response change in parental CHO cells. parental CHO-K1, ATP-induced calcium, Fluo-8 fluorescence. inhibition, % at 5.6 µM. hit rate 0.63% among 330,000. AID 463079;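 active = inhibition above that plate's mean sample inhibition plus 3 SD, cut at about 26% in these data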;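 note: 0% = ATP-challenged DMSO wells and 100% = DMSO wells without ATP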
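Assay system – parental CHO cells · Reagent – ATP stimulus · Detection – intracellular calcium via Fluo-8 no-wash fluorescent dye · Evaluation – percent inhibition of ATP-evoked calcium rise, normalized to controls · Controls – ATP wells versus no-ATP DMSO wells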
TAAR1 agonist: agonists of human TAAR1; Q96RJ0; CHO RD-HGA16 TAAR1, Fluo-8 calcium fluorescence; vehicle wells 0%, saturating PEA agonist 100%; activation, % at 3 µM; hit rate 0.99% among 360,000; AID 624467;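 active = activation above the mean activation of all test compounds in the run plus 3 SD, cut at about 38% in these data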
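Repeats: no replicates (n 1) | Material: CHO-derived RD-HGA16 cells with stable Gα16 and human TAAR1 | Technique: Kinetic Fluo-8 calcium fluorescence | Schedule: 17-24 h seeding, 75 min 37 °C dye, 30 min RT | Evaluation: % activation from peak over basal fluorescence ratio, DMSO-to-PEA scaled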
OX1R antag-2: blocks the human orexin 1 receptor; AID 434989; CHO/OX1R cells, Fluo-8 calcium fluorescence, orexin A; inhibition, % at 5 µM; hit rate 0.43% among 330,000; O43613;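 active = inhibition above its plate's threshold, mean inhibition of all tested compounds on the plate plus 3 SD, cut at about 37% in these data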;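 note: 0% = orexin A challenge wells and 100% = SB-334867-A antagonist wells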
An asterisk follows results filed as active.

How did CCOc1ccc(NC(=O)C2CCN(S(C)(=O)=O)CC2)cc1 do in these assays?
TAAR1 antagonist: 4; OX1R antag-1: -2; GPR7 antagonist: -7; CHO parental Ca: 9; TAAR1 agonist: 2; OX1R antag-2: -12

What do the screens show for `O=C(Cn1cnc2cc([N+](=O)[O-])ccc2c1=O)N(Cc1ccccc1)C1CCS(=O)(=O)C1` (centres undefined)?
TAAR1 antagonist: -5; OX1R antag-1: 49; GPR7 antagonist: 3; CHO parental Ca: -16; TAAR1 agonist: 1; OX1R antag-2: -22

How did O=C1c2ccccc2[C@@H]2C[C@@H](O)[C@H](Nc3cccc4ccccc34)CCN12 do in these assays?
TAAR1 antagonist: 2; OX1R antag-1: 42*; CHO parental Ca: -12; TAAR1 agonist: 1; OX1R antag-2: 5

Results for O=C(Nc1ccccc1)C(=O)Nc1cccnc1 ?
TAAR1 antagonist: -3; OX1R antag-1: 3; GPR7 antagonist: 3; CHO parental Ca: -4; TAAR1 agonist: 5; OX1R antag-2: -12

What do the screens show for `CC(C)NC(=O)c1ccc(COc2ccc(C(C)(C)C)cc2)o1`?
TAAR1 antagonist: 17; OX1R antag-1: 4; GPR7 antagonist: 12; CHO parental Ca: 66*; TAAR1 agonist: 20; OX1R antag-2: 40

Results for c1csc(CNc2nc(NCC3CCCCC3)c3sccc3n2)c1 ?
TAAR1 antagonist: 61*; TAAR1 agonist: 43*

Results for Nc1ccc(Nc2nc(-c3cc4ccccc4oc3=O)cs2)cc1 ?
TAAR1 antagonist: 1; OX1R antag-1: 3; GPR7 antagonist: -6; CHO parental Ca: 0; TAAR1 agonist: 2; OX1R antag-2: -6

What do the screens show for `Cc1cc(N2CCNC[C@H]2C)ccc1N1C[C@@H](C)O[C@@H](C)C1`?
TAAR1 antagonist: 9; TAAR1 agonist: 2

Results for O=C(Cn1c(C(=O)N2CCN(C3CCCCC3)CC2)cc2sccc21)c1ccccc1 ?
TAAR1 antagonist: 15; OX1R antag-1: 11; GPR7 antagonist: 20*; CHO parental Ca: -21; TAAR1 agonist: 7; OX1R antag-2: -30

How did CCOC(=O)N1CCN(C(=O)c2oc3ccc(S(=O)(=O)N4CCCCCC4)cc3c2C)CC1 do in these assays?
TAAR1 antagonist: 2; OX1R antag-1: -13; GPR7 antagonist: 4; CHO parental Ca: -41; TAAR1 agonist: 11; OX1R antag-2: -32

Results for COc1ccc(-c2cc(-c3nc4ccccn4c3NCc3ccccc3)ccc2OC)cc1 ?
TAAR1 antagonist: 88*; OX1R antag-1: 89*; CHO parental Ca: 100*; TAAR1 agonist: 20; OX1R antag-2: 96*

What do the screens show for `Cc1cc(NC(=O)c2ccc(Cl)c([N+](=O)[O-])c2)no1`?
TAAR1 antagonist: -18; OX1R antag-1: 32; GPR7 antagonist: -12; CHO parental Ca: 43*; TAAR1 agonist: 1; OX1R antag-2: -1

How did CCCCN(C(=O)c1ccc(OC)c([N+](=O)[O-])c1)c1c(N)n(CCC)c(=O)[nH]c1=O do in these assays?
TAAR1 antagonist: 14; OX1R antag-1: 22; GPR7 antagonist: -6; CHO parental Ca: 1; TAAR1 agonist: 3; OX1R antag-2: -6

How did C#Cc1ccc([C@@H]2C=C(C(=O)NCc3ccccc3)O[C@H](OCc3ccc(CO)cc3)C2)cc1 do in these assays?
TAAR1 antagonist: 51*; OX1R antag-1: 10; GPR7 antagonist: -9; CHO parental Ca: -3; TAAR1 agonist: 9; OX1R antag-2: -6

What do the screens show for `Cc1cccc(C)c1NC(=O)CN(c1ccccn1)S(=O)(=O)c1ccc(F)cc1`?
TAAR1 antagonist: -2; OX1R antag-1: -1; GPR7 antagonist: -3; CHO parental Ca: -7; TAAR1 agonist: 15; OX1R antag-2: -11

How did CC(C)(C)NC(=O)C1Cc2ccccc2CN1C(=O)Nc1cccc(Cl)c1 (centres undefined) do in these assays?
TAAR1 antagonist: -3; OX1R antag-1: 12; GPR7 antagonist: 0; CHO parental Ca: -30; TAAR1 agonist: 5; OX1R antag-2: -25

How did CCCOC(=O)c1ccc(Oc2c(-c3ccc(OC)cc3O)n[nH]c2C)cc1 do in these assays?
TAAR1 antagonist: 30; OX1R antag-1: 5; GPR7 antagonist: -22; CHO parental Ca: -25; TAAR1 agonist: 3; OX1R antag-2: -20

What do the screens show for `Cc1cc(C2(c3ccc(O)c(C)c3)C(=O)Nc3ccccc32)ccc1O`?
TAAR1 antagonist: 25; OX1R antag-1: 13; GPR7 antagonist: -11; CHO parental Ca: 43*; TAAR1 agonist: 23; OX1R antag-2: 18

What do the screens show for `Cc1ccc2nc(C(O)C(O)c3nc4ccc(C)cc4[nH]3)[nH]c2c1` (centres undefined)?
TAAR1 antagonist: -7; OX1R antag-1: -14; GPR7 antagonist: -3; CHO parental Ca: -27; TAAR1 agonist: 38*; OX1R antag-2: -24

Results for COc1ccc(NC(=O)COC(=O)CN2C(=O)C3CC=CCC3C2=O)c([N+](=O)[O-])c1 (centres undefined) ?
TAAR1 antagonist: 6; OX1R antag-1: 24; CHO parental Ca: -8; TAAR1 agonist: 9; OX1R antag-2: -6

How did CC(C)(C)[C@H]1C=C(C(=O)N2CCN(Cc3ccccc3)CC2)O[C@@H](OCc2ccc(CO)cc2)C1 do in these assays?
TAAR1 antagonist: -6; OX1R antag-1: 37; GPR7 antagonist: -12; CHO parental Ca: -18; TAAR1 agonist: 16; OX1R antag-2: -15

How did CCNC(=O)C1(C)CCN(C(=O)c2ccccc2C(F)(F)F)C1 (centres undefined) do in these assays?
TAAR1 antagonist: -2; TAAR1 agonist: 0

How did Cc1c(C(=O)OCC(=O)N(C)Cc2ccc(Cl)cc2)oc2ccccc12 do in these assays?
TAAR1 antagonist: -9; OX1R antag-1: 53*; CHO parental Ca: -34; TAAR1 agonist: 1; OX1R antag-2: 27

Results for O=C1N=C(N2CCOCC2)S/C1=C\c1cccnc1 ?
TAAR1 antagonist: -9; OX1R antag-1: 37*; GPR7 antagonist: -15; CHO parental Ca: 7; TAAR1 agonist: 2; OX1R antag-2: -4

How did N#Cc1cccnc1N1CCN(C(=O)c2cccc3c2C(=O)c2ccc(Cl)cc2S3(=O)=O)CC1 do in these assays?
TAAR1 antagonist: 19; OX1R antag-1: 34*; CHO parental Ca: -24; TAAR1 agonist: 20; OX1R antag-2: -19

What do the screens show for `C=CCN1C(=O)c2ccc(C(=O)Nc3ccccn3)cc2C1=O`?
TAAR1 antagonist: -1; OX1R antag-1: 40; CHO parental Ca: -8; TAAR1 agonist: 1; OX1R antag-2: -18

Results for Cc1nccn1-c1ccc(NC(=O)[C@@H](Cc2ccccc2)NC(=O)[C@H]2O[C@@H](n3ccc(=O)[nH]c3=O)[C@H](O)[C@@H]2O)cc1 ?
TAAR1 antagonist: -8; TAAR1 agonist: 1
